Assay outcomes as filed in PubChem.
ABHD4 inh: ABHD4 (mouse) inhibition, primary FP screen; Q8VD66; purified mABHD4, FP-Rh probe fluorescence polarization; inhibition, % at 8.92 µM; 0.54% of 370,000 active; AID 720543;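 active = inhibition exceeding the mean over every tested compound plus 3 SD, cut at about 30% in these data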
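Doses – 8.92 µM, single dose · Material – wild-type mouse ABHD4 protein · Replication – single well per compound (singlicate) · Measure – percent inhibition of probe binding, normalized to plate controls · Schedule – 45 min compound pre-incubation plus 60 min probe step, 25 °C · Detection – fluorescence polarization with parallel and perpendicular emission, 525/598 nm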
rCAG RNA binder: binds r(CAG) RNA repeats; r(CAG) RNA repeat, TO-PRO-1 dye displacement fluorescence; inhibition, % at 3 µM; 1.3% of 370,000 active; AID 651821;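 active = inhibition above the plate cutoff, the mean of all test compounds on that plate plus 3 SD, cut at about 35% in these data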;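 note: higher means more dye released from RNA so lower well fluorescence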
HTRA1 inh: HTRA1 (human) protease inhibition; recombinant HTRA1, FP-rhodamine activity-based probe, fluorescence polarization; inhibition, % at 5.96 µM; 0.5% of 340,000 active; in the data active = inhibition above about 36%
Target sequence (Q92743 whole entry, looked up): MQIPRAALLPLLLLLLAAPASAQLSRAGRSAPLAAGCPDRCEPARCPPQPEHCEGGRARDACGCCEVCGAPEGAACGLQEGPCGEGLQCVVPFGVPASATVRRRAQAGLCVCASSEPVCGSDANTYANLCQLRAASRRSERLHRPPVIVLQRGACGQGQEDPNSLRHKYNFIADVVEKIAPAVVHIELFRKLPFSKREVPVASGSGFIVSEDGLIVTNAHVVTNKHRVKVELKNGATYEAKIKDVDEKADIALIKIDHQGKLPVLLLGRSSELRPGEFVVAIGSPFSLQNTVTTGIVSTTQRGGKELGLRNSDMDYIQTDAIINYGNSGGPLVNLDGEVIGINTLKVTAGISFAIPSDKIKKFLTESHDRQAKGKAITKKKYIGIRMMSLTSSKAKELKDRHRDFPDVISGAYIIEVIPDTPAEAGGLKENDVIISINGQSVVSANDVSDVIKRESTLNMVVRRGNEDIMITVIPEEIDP
SIAE inh: human SIAE inhibition, primary screen. Q9HAT2. SIAE FP-Rh probe binding, fluorescence polarization. inhibition, % at 9.66 µM. 0.69% of 370,000 active;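 active = inhibition above a cutoff: mean of compounds within the control limits plus 3 SD of those, cut at about 17% in these data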
TCR CD3 inh: blocks the human TCR-CD3 interaction. TAMRA-labeled TCR probe fluorescence, biochemical. 0.37% of 360,000 active. inhibition, % at 9.4 µM. AID 651800;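 note: recombinant mutant TCR 2C K166C tagged with TAMRA read by polarization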
BSA probe FL: counter-screen for TCR-CD3 interaction inhibitors: BSA probe | inhibition, % at 9.4 µM | TAMRA-labeled BSA probe fluorescence counterscreen | AID 652035 | 10% of 1,200 active | shares compounds with TCR CD3 inh; in the data active = inhibition above about 23%
TCR-CD3 conf: TCR-CD3 interaction inhibition, confirmation; shares compounds with TCR CD3 inh; TAMRA-labeled TCR probe fluorescence binding assay; inhibition, % at 9.4 µM; 48% of 1,200 active; AID 652036
A number is an active result; – = inactive; · = no result given. Rows were chosen to be rich in hits. Some 2.5% of all compounds tested hit in one or more screens of this group. Cut-off read from the data, not from the text of the source, unless noted: active = inhibition above about 19%; inactive = the rest.

SMILES	ABHD4 inh	rCAG RNA binder	HTRA1 inh	SIAE inh	TCR CD3 inh	BSA probe FL	TCR-CD3 conf
Cc1nnc(CN(C)C(=O)c2cc(COc3ccc(F)cc3Cl)on2)o1	–	–	–	–	–	·	·
COc1cc(C2C(C(=O)c3ccco3)=C(O)C(=O)N2c2cc(C)on2)cc(Br)c1O (stereo unspecified)	–	–	–	–	–	·	·
O=C1c2ccccc2C(c2nnnn2-c2ccc3c(c2)OCCO3)N1Cc1ccco1 (stereo unspecified)	–	–	·	–	25	–	–
CCCCC(=O)Nc1ccc(C(=O)NCCN2CCOCC2)cc1	–	–	–	–	–	·	·
Cc1cc(C)n(Cc2ccc(C(=O)N/N=C/c3ccc(-c4ccc([N+](=O)[O-])cc4)o3)o2)n1	–	–	–	–	19.3	–	28.1
CC1=C(C(=O)Nc2ccc(C(=O)N3CCN(c4cccc(Cl)c4)CC3)cc2)SCCO1	–	–	–	–	–	·	·
CNC(=S)NNC(=O)c1oc2nc(-c3ccccc3)cc(C)c2c1N	–	–	–	–	29	–	–
COc1ccccc1OCc1ccc(C(=O)Nc2ccncc2)o1	–	–	–	–	32	–	–
CCOc1ccc(C(=O)CCC(=O)NNC(=O)c2ccccc2O)cc1	–	–	–	–	28.9	–	26.2
O=C(NC(=O)c1ccccc1F)OCc1ccc(Cl)cc1Cl	–	–	–	–	28	–	–
NC(=O)c1sc2nc(-c3ccco3)ccc2c1N	–	–	–	–	20	–	–
CN(C)c1ccc(/C=C/C(=O)c2ccccc2)cc1[N+](=O)[O-]	–	–	–	–	–	·	·
O=C(NCc1ccccc1F)C1CC(=O)N(Cc2ccco2)C1 (stereo unspecified)	–	–	–	–	42	–	–
CC(C)C(=O)Nc1ccc(C(=O)NNC(=S)NC(=O)c2ccco2)cc1	–	–	–	–	33	–	36
O=C(CSc1nc2cc(Cl)ccc2c(=O)n1Cc1ccco1)Nc1ccc(S(=O)(=O)N2CCOCC2)cc1	–	–	–	–	19.9	–	25.8
CCC(=O)C1CCCN(C(=O)c2ccc(OC3CCN(C(=O)c4cccnc4)CC3)cc2)C1 (stereo unspecified)	–	–	–	–	–	·	·
Cc1nnc(NC(=O)c2cccc(Br)c2)s1	–	–	–	–	–	·	·
C=C(C)CNC(=S)NN=C1c2ccccc2-c2ccccc21	·	·	–	·	·	·	·
COc1ccc(Br)cc1CN(C)C(=O)Cc1ccc(S(=O)(=O)N2CCOCC2)s1	–	–	–	–	–	·	·
NC(=O)NC(CC(=O)OCC(=O)NC(=O)NCc1ccco1)c1ccc(Cl)cc1 (stereo unspecified)	–	–	–	–	–	·	·
CCNc1ccc(C(=O)O)cc1N	–	–	–	–	23	–	–
O=C(NNS(=O)(=O)c1ccccc1)C1CCN(S(=O)(=O)c2ccccc2)CC1	–	–	–	–	–	·	·
CC(C)Cc1nnc(NC(=O)CCC(=O)NC2CCCCC2)s1	–	–	–	–	20.4	–	–
CCC(C(=O)Nc1cc(Cl)ccc1OC)c1ccccc1 (stereo unspecified)	–	–	–	–	–	·	·
CCOC(=O)c1cc(-c2ccccc2)sc1NC(=O)CC	–	–	–	–	–	·	·
SMILES	ABHD4 inh	rCAG RNA binder	HTRA1 inh	SIAE inh	TCR CD3 inh	BSA probe FL	TCR-CD3 conf
COc1cc2c(c(OC)c1O)C(=O)CO2	–	–	–	–	–	·	·
O=C(NNC(=O)C1CCN(S(=O)(=O)c2ccccc2)CC1)c1ccccc1O	–	–	–	–	47	–	40
Brc1cccc(-c2nnc3n2CCCCC3)c1	–	–	–	–	–	·	·
CCOc1ccc(C(=O)Nc2cc(-c3nc4ccccc4[nH]3)ccc2Cl)cc1[N+](=O)[O-]	–	–	–	–	25.1	–	39.6
CN(C)S(=O)(=O)c1ccc(C(=O)N2CCOCC2)cc1	–	–	–	–	–	·	·
COc1cc(C=Nn2c(-c3n[nH]c4c3CCC4)n[nH]c2=S)ccc1OCc1ccccc1	–	–	·	–	·	·	·
COc1cccc(C2c3[nH]c4ccccc4c3C[C@H]3C(=O)N(c4ccccc4C(=O)N4CCC[C@H]4C(=O)O)C(=O)N23)c1 (stereo partly specified)	–	–	–	–	–	·	·
